From ChEMBL document CHEMBL5537213, “Cytotoxicity of phosphoramidate, bis-amidate and cycloSal prodrug metabolites against tumour and normal cells” (RSC Med Chem, 2024)
The source made the active and inactive calls. No cut-off for these calls is given here.

Assays:
[1] = tested on: BXPC-3; assay: Cytotoxicity against human BXPC-3 cells assessed as reduction in cell viability at 256 uM incubated for 72 hrs by CyQUANT assay; assay type: functional, cell-based
Outline: (§1)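 BxPC3 (5 × 10^3/well) or primary C57BL/6 male mouse astrocytes (>90% GFAP-positive; 3 × 10^3/well) treated 24 h after plating for 72 h, 0.1% DMSO final. Stained 1 h at 37 °C with CyQUANT Direct nucleic acid stain plus background suppressor in HBSS; whole-well fluorescence imaged (Ex 488/Em 520 nm), normalised to control. At least three experiments, at least four replicates each.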

[2] = tested on: GL261; assay: Antiproliferative activity against mouse GL261 cells transfected with luciferase gene assessed as reduction in ATP release at 256 uM incubated for 72 hrs in presence of D-luciferin by luminescence based SpectraMax M5 microplate reader analysis; assay type: functional, cell-based
Outline: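 Luciferase-expressing GL261-Luc seeded at 3 × 10^3/well in DMEM with 10% FBS; 24 h later exposed to compounds with 0.1% DMSO final for 72 h. Medium replaced by D-luciferin 150 μg mL-1 in complete medium, 15 min at 37 °C; luminescence read on plate reader, normalised to control. At least three experiments, at least four replicates each.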

[3] = tested on: Astrocyte; assay: Cytotoxicity against mouse astrocyte cells assessed as reduction in cell viability at 256 uM incubated for 72 hrs by CyQUANT assay; assay type: toxicity, cell-based; outline: as §1
[4] = tested on: BXPC-3; assay: Antiproliferative activity against human BXPC-3 cells assessed as reduction in cell index at 256 uM incubated for 72 hrs by xCELLigence real time cell analyser method; assay type: functional, cell-based
Outline: (§2)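 Cells seeded on E16 xCELLigence plates (BxPC3 5 × 10^3/well; GL261-Luc and primary astrocytes 3 × 10^3/well), treated after 24 h in supplemented DMEM with 0.1% DMSO final. Impedance cell index read hourly for 72 h, normalised to control (100% viability). At least three independent experiments, two replicates each; ANOVA with Dunnett's test.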

[5] = tested on: GL261; assay: Antiproliferative activity against mouse GL261 cells transfected with luciferase gene assessed as reduction in cell index at 256 uM incubated for 72 hrs by xCELLigence real time cell analyser method; assay type: functional, cell-based; outline: as §2
[6] = tested on: Astrocyte; assay: Cytotoxicity against mouse astrocyte cells assessed as reduction in cell index at 256 uM incubated for 72 hrs by xCELLigence real time cell analyser method relative to control; assay type: toxicity, cell-based; parameters: scale not given: the % may be the effect or the level left; outline: as §2
[7] = tested on: BXPC-3; assay: Induction of apoptosis in human BXPC-3 cells assessed as increase in caspase 3/7 activation at 256 uM incubated for 72 hrs by laser scanning imaging analysis; assay type: functional, cell-based
Outline: (§3)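 BxPC3 (5 × 10^3/well) or GL261-Luc (3 × 10^3/well) exposed 24 h post-plating for 72 h, 0.1% DMSO final. CellEvent caspase-3/7 green reagent 1 h at 37 °C; whole-well fluorescence imaged (Ex 488/Em 520 nm). Cells then fixed, permeabilised, blocked and stained with CellTag 700 (Ex 685/Em 720 nm); caspase signal normalised to cell number, expressed as fold over control. At least three experiments, at least four replicates each.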

[8] = tested on: GL261; assay: Induction of apoptosis in mouse GL261 cells transfected with luciferase gene assessed as increase in caspase 3/7 activation at 256 uM incubated for 72 hrs by laser scanning imaging analysis; assay type: functional, cell-based; outline: as §3
[9] = tested on: BXPC-3; assay: Cytotoxicity against human BXPC-3 cells assessed as reduction in cell viability at 128 uM incubated for 72 hrs by CyQUANT assay relative to control; assay type: functional
Outline: (§4)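 BxPC3 (5 × 10^3/well) or primary astrocytes (3 × 10^3/well) were dosed 24 h after plating, in supplemented DMEM with 0.1% DMSO final, for 72 h. Stained 1 h at 37 °C with CyQUANT Direct nucleic acid stain plus background suppressor in HBSS. Whole-well fluorescence imaged (Ex 488/Em 520 nm) and normalised to control. ≥3 experiments, ≥4 replicates.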

[10] = tested on: GL261; assay: Antiproliferative activity against mouse GL261 cells transfected with luciferase gene assessed as reduction in ATP release at 128 uM incubated for 72 hrs in presence of D-luciferin by luminescence based SpectraMax M5 microplate reader analysis; assay type: functional; parameters: scale not given: the % may be the effect or the level left
Outline: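 Luciferase-expressing GL261 cells were seeded at 3 × 10^3/well, then dosed 24 h later for 72 h in supplemented DMEM with 0.1% DMSO final. Medium was replaced with D-luciferin (150 µg/mL in complete medium) for 15 min at 37 °C, and luminescence was read on a plate reader and normalised to control. ≥3 experiments, ≥4 replicates.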

[11] = tested on: Astrocyte; assay: Cytotoxicity against mouse astrocyte cells assessed as reduction in cell viability at 128 uM incubated for 72 hrs by CyQUANT assay; assay type: toxicity, cell-based; outline: as §4
[12] = tested on: BXPC-3; assay: Antiproliferative activity against human BXPC-3 cells assessed as reduction in cell index at 128 uM incubated for 72 hrs by xCELLigence real time cell analyser method relative to control; assay type: functional; parameters: scale not given: the % may be the effect or the level left
Outline: (§5)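 Real-time impedance: cells seeded on E16 plates (BxPC3 5 × 10^3/well; GL261-Luc and primary astrocytes 3 × 10^3/well), treated after 24 h in DMEM/10% FBS with 0.1% DMSO final. Cell index read hourly for 72 h and normalised to control (100% viability). At least three independent experiments, duplicates each; mean ± S.D.; ANOVA with Dunnett's test.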

[13] = tested on: Astrocyte; assay: Cytotoxicity against mouse astrocyte cells assessed as reduction in cell index at 128 uM measured after 4 hrs by xCELLigence real time cell analyser method; assay type: toxicity, cell-based; outline: as §5
[14] = tested on: BXPC-3; assay: Induction of apoptosis in human BXPC-3 cells assessed as fold increase in caspase 3/7 activation at 128 uM incubated for 72 hrs by laser scanning imaging analysis; assay type: functional
Outline: (§6)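 BxPC3 (5 × 10^3/well) or GL261-Luc (3 × 10^3/well) were dosed 24 h after seeding for 72 h (0.1% DMSO final). CellEvent caspase-3/7 reagent was added for 1 h at 37 °C and whole-well fluorescence imaged (Ex 488/Em 520 nm). Cells were then fixed, permeabilised, blocked and stained with CellTag 700 (Ex 685/Em 720 nm) for cell number. Signal per cell is given as fold over control. ≥3 experiments, ≥4 replicates.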

[15] = tested on: GL261; assay: Induction of apoptosis in mouse GL261 cells transfected with luciferase gene assessed as fold increase in caspase 3/7 activation at 128 uM incubated for 72 hrs by laser scanning imaging analysis; assay type: functional; outline: as §3
[16] = tested on: Astrocyte; assay: Cytotoxicity against mouse astrocyte cells assessed as reduction in cell index at 128 uM incubated for 72 hrs by xCELLigence real time cell analyser method relative to control; assay type: toxicity, cell-based; parameters: scale not given: the % may be the effect or the level left; outline: as §5
[17] = tested on: BXPC-3; assay: Cytotoxicity against human BXPC-3 cells assessed as reduction in cell viability at 128 uM incubated for 72 hrs by CyQUANT assay; assay type: functional, cell-based; outline: as §4
[18] = tested on: BXPC-3; assay: Antiproliferative activity against human BXPC-3 cells assessed as reduction in cell index at 128 uM incubated for 72 hrs by xCELLigence real time cell analyser method; assay type: functional, cell-based; outline: as §5
[19] = tested on: GL261; assay: Antiproliferative activity against mouse GL261 cells transfected with luciferase gene assessed as reduction in cell index at 128 uM incubated for 72 hrs by xCELLigence real time cell analyser method; assay type: functional, cell-based; outline: as §5
[20] = tested on: BXPC-3; assay: Induction of apoptosis in human BXPC-3 cells assessed as increase in caspase 3/7 activation at 128 uM incubated for 72 hrs by laser scanning imaging analysis; assay type: functional, cell-based; outline: as §6
[21] = tested on: GL261; assay: Induction of apoptosis in mouse GL261 cells transfected with luciferase gene assessed as increase in caspase 3/7 activation at 128 uM incubated for 72 hrs by laser scanning imaging analysis; assay type: functional, cell-based; outline: as §6

**Q.** How did the Activity [1] turn out when `CC(C)OC(=O)[C@H](C)N` was run?
**A.** The Activity was “inactive”.

**Q.** What about the Activity [2] of the same compound?
**A.** The Activity was “inactive”.

**Q.** And the Activity [3]?
**A.** Its Activity is 12%.

**Q.** And the Activity [4]?
**A.** The Activity was “inactive”.

**Q.** And the Activity [5]?
**A.** Its Activity is “inactive”.

**Q.** What about the Activity [6] of the same compound?
**A.** Its Activity is 11%.

**Q.** And the Activity [7]?
**A.** Its Activity is “inactive”.

**Q.** And the Activity [8]?
**A.** The Activity was “inactive”.

**Q.** Which Activity [1] does the source give for `C[C@H](N)C(=O)OCc1ccccc1` here?
**A.** The Activity was “inactive”.

**Q.** And the Activity [2]?
**A.** The Activity was “inactive”.

**Q.** What about the Activity [3] of the same compound?
**A.** The Activity was 8%.

**Q.** What about the Activity [4] of the same compound?
**A.** The Activity was “inactive”.

**Q.** And the Activity [5]?
**A.** Its Activity is “inactive”.

**Q.** What about the Activity [6] of the same compound?
**A.** The Activity was 11%.

**Q.** And the Activity [7]?
**A.** The Activity was “inactive”.

**Q.** What about the Activity [8] of the same compound?
**A.** Its Activity is “inactive”.

**Q.** With `Oc1cccc2ccccc12` [1-NAPHTHOL] as the compound, how does the Activity [9] read?
**A.** The Activity was 53%.

**Q.** What about the Activity [10] of the same compound?
**A.** The Activity was 53%.

**Q.** And the Activity [11]?
**A.** The Activity was 29%.

**Q.** And the Activity [12]?
**A.** The Activity was 51%.

**Q.** What about the Activity [13] of the same compound?
**A.** Its Activity is “Toxic”.

**Q.** And the “fold change (FC)” value [14]?
**A.** Its value is 2.2.

**Q.** And the “fold change (FC)” value [15]?
**A.** Its value is 2.

**Q.** What does the source list for `Oc1ccc2ccccc2c1` [BETANAPHTHOL]?
**A.** Activity [9]: 90%; Activity [10]: 39%; Activity [11]: 29%; Activity [12]: 94%; Activity [16]: 46%; Activity [13]: Toxic; fold change (FC) [14]: 8.1

**Q.** `Oc1ccccc1` [PHENOL] was tested. Which Activity [17] did it give?
**A.** Its Activity is “inactive”.

**Q.** And the Activity [10]?
**A.** The Activity was “inactive”.

**Q.** What about the Activity [11] of the same compound?
**A.** The Activity was 8%.

**Q.** What about the Activity [18] of the same compound?
**A.** Its Activity is “inactive”.

**Q.** What about the Activity [19] of the same compound?
**A.** The Activity was “inactive”.

**Q.** And the Activity [16]?
**A.** The Activity was 11%.

**Q.** And the Activity [20]?
**A.** The Activity was “inactive”.

**Q.** And the Activity [21]?
**A.** The Activity was “inactive”.

**Q.** `OCc1ccccc1O` [SALICYL ALCOHOL] was tested. Which Activity [17] did it give?
**A.** The Activity was “inactive”.

**Q.** And the Activity [10]?
**A.** Its Activity is “inactive”.

**Q.** And the Activity [11]?
**A.** Its Activity is 22%.

**Q.** And the Activity [18]?
**A.** The Activity was “inactive”.

**Q.** What about the Activity [19] of the same compound?
**A.** Its Activity is “inactive”.

**Q.** What about the Activity [16] of the same compound?
**A.** Its Activity is 11%.

**Q.** And the Activity [20]?
**A.** Its Activity is “inactive”.

**Q.** And the Activity [21]?
**A.** The Activity was “inactive”.
